Results taken from ChEMBL document CHEMBL3853270, “Influence of Birch Bark Triterpenes on Keratinocytes and Fibroblasts from Diabetic and Nondiabetic Donors” (2016).
Active and inactive are the calls of the source. The calls are words filed in the database; no cut-off is given here.

Experiments:
Format in all cases: functional
[1] = Effect on wound healing activity in non-diabetic adult human primary keratinocytes assessed as upregulation of RANTES protein levels at 1.96 uM after 24 hrs by bead-based suspension array analysis; settings: Keratinocyte
[2] = test system: Keratinocyte; assay: Effect on ECM related gene expression in non-diabetic young human primary keratinocytes assessed as FBN1 mRNA levels at 1.96 uM after 6 hrs by qPCR analysis
Outline: (§1)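 Primary keratinocytes from nondiabetic young and adult and diabetic adult donors; 400 000 cells per sample, 6 h exposure at 1.96 or 9.81 μM. RNA extracted and read on a high-throughput qPCR chip. Results are fold change versus 0.1% DMSO solvent control from 5−7 independent experiments over two donors per group, SD, one-way ANOVA with Bonferroni post-test.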

[3] = test system: Keratinocyte; assay: Effect on pro-inflammatory related gene expression in non-diabetic young human primary keratinocytes assessed as IL1R1 mRNA levels at 1.96 uM after 6 hrs by qPCR analysis
[4] = test system: Keratinocyte; assay: Effect on growth factor related gene expression in non-diabetic young human primary keratinocytes assessed as VEGFA mRNA levels at 1.96 uM after 6 hrs by qPCR analysis
Outline: (§2)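 Primary human keratinocytes (nondiabetic young or adult, diabetic adult donors) were exposed to compound for 6 h, with 0.1% DMSO as solvent control. Total RNA came from 400 000 cells per sample and was assayed on a Fluidigm Biomark high-throughput qPCR chip. Results are fold change vs solvent control, from 2−4 independent experiments on two donors per group, with SD. Groups were compared by one-way ANOVA with Bonferroni post-test.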

[5] = test system: Keratinocyte; assay: Effect on MMP1 mRNA expression levels in non-diabetic young human primary keratinocytes at 1.96 uM after 6 hrs by qPCR analysis; outline: as §1
[6] = test system: Keratinocyte; assay: Effect on chemokines related gene expression in non-diabetic adult human primary keratinocytes assessed as IL8 mRNA levels at 1.96 uM after 6 hrs by qPCR analysis
[7] = test system: Keratinocyte; assay: Effect on transcription factor related gene expression in non-diabetic adult human primary keratinocytes assessed as JUN mRNA levels at 1.96 uM after 6 hrs by qPCR analysis
[8] = test system: Keratinocyte; assay: Effect on chemokines related gene expression in diabetic adult human primary keratinocytes assessed as CXCL10 mRNA levels at 1.96 uM after 6 hrs by qPCR analysis
[9] = test system: Keratinocyte; assay: Effect on pro-inflammatory related gene expression in non-diabetic young human primary keratinocytes assessed as IL6 mRNA levels at 9.81 uM after 6 hrs by qPCR analysis
[10] = test system: Keratinocyte; assay: Effect on antiinflammatory related gene expression in non-diabetic young human primary keratinocytes assessed as NFKBIA mRNA levels at 9.81 uM after 6 hrs by qPCR analysis
[11] = test system: Keratinocyte; assay: Effect on growth factor related gene expression in non-diabetic young human primary keratinocytes assessed as GDF15 mRNA levels at 9.81 uM after 6 hrs by qPCR analysis; outline: as §2
[12] = test system: Keratinocyte; assay: Effect on growth factor related gene expression in non-diabetic young human primary keratinocytes assessed as PDGFB mRNA levels at 9.81 uM after 6 hrs by qPCR analysis; outline: as §2
[13] = test system: Keratinocyte; assay: Effect on MMP1 mRNA expression levels in non-diabetic young human primary keratinocytes at 9.81 uM after 6 hrs by qPCR analysis; outline: as §1
[14] = test system: Keratinocyte; assay: Effect on pro-inflammatory related gene expression in non-diabetic adult human primary keratinocytes assessed as IL1R1 mRNA levels at 9.81 uM after 6 hrs by qPCR analysis
[15] = test system: Keratinocyte; assay: Effect on pro-inflammatory related gene expression in non-diabetic adult human primary keratinocytes assessed as IL6 mRNA levels at 9.81 uM after 6 hrs by qPCR analysis
[16] = test system: Keratinocyte; assay: Effect on MMP1 mRNA expression levels in non-diabetic adult human primary keratinocytes at 9.81 uM after 6 hrs by qPCR analysis; outline: as §1
[17] = test system: Keratinocyte; assay: Effect on AQP3 mRNA expression levels in non-diabetic adult human primary keratinocytes at 9.81 uM after 6 hrs by qPCR analysis; outline: as §1
[18] = test system: Keratinocyte; assay: Effect on chemokines related gene expression in diabetic adult human primary keratinocytes assessed as CXCL10 mRNA levels at 9.81 uM after 6 hrs by qPCR analysis
[19] = test system: Keratinocyte; assay: Effect on growth factor related gene expression in diabetic adult human primary keratinocytes assessed as GDF15 mRNA levels at 9.81 uM after 6 hrs by qPCR analysis; outline: as §2
[20] = test system: Fibroblast; assay: Effect on antiinflammatory related gene expression in non-diabetic young human primary fibroblasts assessed as SOCS3 mRNA levels at 9.81 uM after 6 hrs by qPCR analysis
[21] = test system: Fibroblast; assay: Effect on pro-inflammatory related gene expression in diabetic adult human primary fibroblasts assessed as PTGS2 mRNA levels at 1.96 uM after 6 hrs by qPCR analysis
[22] = test system: Fibroblast; assay: Effect on pro-inflammatory related gene expression in diabetic adult human primary fibroblasts assessed as IL1B mRNA levels at 1.96 uM after 6 hrs by qPCR analysis
Outline: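 Primary human dermal fibroblasts (young or adult nondiabetic, adult diabetic donor) were treated for 6 h against a 0.1% DMSO solvent control. RNA from 320 000 cells per sample was measured by Fluidigm Biomark high-throughput qPCR. Values are fold change relative to solvent control, from four independent experiments, with SD. One-way ANOVA with Bonferroni post-test was applied.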

[23] = test system: Fibroblast; assay: Effect on antiinflammatory related gene expression in diabetic adult human primary fibroblasts assessed as NFKBIA mRNA levels at 1.96 uM after 6 hrs by qPCR analysis
Outline: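 Primary dermal fibroblasts from one nondiabetic young, one nondiabetic adult and one diabetic adult donor; 320 000 cells per sample, 6 h at 1.96 or 9.81 μM. RNA measured on a high-throughput qPCR chip. Fold change versus 0.1% DMSO control, four independent experiments, SD, one-way ANOVA with Bonferroni post-test.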

[24] = test system: Fibroblast; assay: Effect on pro-inflammatory related gene expression in non-diabetic adult human primary fibroblasts assessed as IL1R1 mRNA levels at 9.81 uM after 6 hrs by qPCR analysis
[25] = test system: Fibroblast; assay: Effect on chemokines related gene expression in non-diabetic adult human primary fibroblasts assessed as CCL2 mRNA levels at 1.96 uM after 6 hrs by qPCR analysis
[26] = test system: Fibroblast; assay: Effect on chemokines related gene expression in diabetic adult human primary fibroblasts assessed as IL8 mRNA levels at 9.81 uM after 6 hrs by qPCR analysis
[27] = test system: Fibroblast; assay: Effect on adhesion molecules related gene expression in diabetic adult human primary fibroblasts assessed as VCAM1 mRNA levels at 9.81 uM after 6 hrs by qPCR analysis
Outline: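 Dermal fibroblasts from nondiabetic adult and diabetic adult donors, exposed for 6 h at 1.96 or 9.81 μM. ICAM-1 and VCAM-1 mRNA measured by standard qRT-PCR, n = 3. Fold change versus 0.1% DMSO control, SD, one-way ANOVA with Bonferroni post-test.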

[28] = Effect on wound healing activity in non-diabetic adult human primary fibroblasts assessed as upregulation of soluble TNFR1 protein levels at 1.96 uM after 24 hrs by bead-based suspension array analysis; settings: Fibroblast
[29] = Effect on wound healing activity in non-diabetic adult human primary fibroblasts assessed as upregulation of soluble ICAM1 protein levels at 1.96 uM after 24 hrs by bead-based suspension array analysis; settings: Fibroblast

SMILES: C=C(C)[C@@H]1CC[C@]2(CO)CC[C@]3(C)[C@H](CC[C@@H]4[C@@]5(C)CC[C@H](O)C(C)(C)[C@@H]5CC[C@]43C)[C@@H]12 [BETULIN]
- Activity [1]: Active
- fold change (FC) [2]: 1.8
- fold change (FC) [3]: 0.9
- fold change (FC) [4]: 1.3
- fold change (FC) [5]: 1
- fold change (FC) [6]: 24.2
- fold change (FC) [7]: 1.3
- fold change (FC) [8]: 6
- fold change (FC) [9]: 6
- fold change (FC) [10]: 1.6
- fold change (FC) [11]: 1.1
- fold change (FC) [12]: 1.1
- fold change (FC) [13]: 1
- fold change (FC) [14]: 0.9
- fold change (FC) [15]: 24.1
- fold change (FC) [16]: 1
- fold change (FC) [17]: 0.8
- fold change (FC) [18]: 12.1
- fold change (FC) [19]: 2.5
- fold change (FC) [20]: 3.2
- fold change (FC) [21]: 4.1
- fold change (FC) [22]: 7.6
- fold change (FC) [23]: 3.1
- fold change (FC) [24]: 4.9
- fold change (FC) [25]: 171
- fold change (FC) [26]: 3.7
- fold change (FC) [27]: 1.3
- Activity [28]: Active
- Activity [29]: Active
